Data from ChEMBL document CHEMBL3244011, “(Aryloxy)[p-(aryloxy)phenyl]- and (aryloxy)[p-(arylthio)phenyl]acetic acids and esters as hypolipidemic agents” (1979).

Key:
Type in all cases: functional
Set-up in all cases: scale not given: the % may be the effect or the level left
Rattus norvegicus [1] = test: Hypolipidemic activity in COBBS-CD rat assessed as reduction in serum triglyceride level at 0.03% administered with chow diet after 5 days relative to control
How it was run: (§1)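 The compound was given in ground chow at 0.1, 0.03 or 0.01% w/w (about 100, 30 and 10 mg/kg) to male COBBS-CD rats (n=4; solvent-chow controls n=8) for 5 days ad libitum. Rats were killed by decapitation and blood collected. Serum triglycerides were assayed by an automated method and compared with controls; ± values are SD.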

Rattus norvegicus [2] = test: Hypolipidemic activity in COBBS-CD rat assessed as reduction in serum triglyceride level at 0.01% administered with chow diet after 5 days relative to control; how it was run: as §1
Rattus norvegicus [3] = test: Hypolipidemic activity in COBBS-CD rat assessed as reduction in serum sterol level at 0.01% administered with chow diet after 5 days relative to control
How it was run: (§2)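 Male COBBS-CD rats, four per treated group and eight per control group. The compound was mixed into ground rat chow at 0.1, 0.03 or 0.01% w/w (about 100, 30 and 10 mg/kg). Control chow received only the mixing solvent (methanol-chloroform 1:3 v/v). Food and water were ad libitum for 5 days, then rats were decapitated and blood collected. Serum sterols were measured by an automated method and expressed relative to controls; ± values are SD.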

Rattus norvegicus [4] = test: Hypolipidemic activity in COBBS-CD rat assessed as reduction in serum sterol level at 0.03% administered with chow diet after 5 days relative to control; how it was run: as §2
Rattus norvegicus [5] = test: Hypolipidemic activity in COBBS-CD rat assessed as reduction in serum triglyceride level at 0.1% administered with chow diet after 5 days relative to control; how it was run: as §1
Rattus norvegicus [6] = test: Hypolipidemic activity in COBBS-CD rat assessed as reduction in serum sterol level at 0.1% administered with chow diet after 5 days relative to control; how it was run: as §2
Rattus norvegicus [7] = test: Hypolipidemic activity in COBBS-CD rat assessed as reduction in serum triglyceride level at 0.3% administered with chow diet after 5 days relative to control
Rattus norvegicus [8] = test: Hypolipidemic activity in COBBS-CD rat assessed as reduction in serum sterol level at 0.3% administered with chow diet after 5 days relative to control

| Structure (SMILES) | Activity (Rattus norvegicus [1]) | Activity (Rattus norvegicus [2]) | Activity (Rattus norvegicus [3]) | Activity (Rattus norvegicus [4]) | Activity (Rattus norvegicus [5]) | Activity (Rattus norvegicus [6]) | Activity (Rattus norvegicus [7]) | Activity (Rattus norvegicus [8]) |
| --- | --- | --- | --- | --- | --- | --- | --- | --- |
| CCOP(=O)(OCC)C(Oc1ccc(Cl)cc1)(C(=O)OC)c1ccc(Oc2ccc(Cl)cc2)cc1 (centres undefined) | 44% | 18% | 23% | 27% | 60% | 43% | – | – |
| COC(=O)C(Oc1cccc(-c2ccccc2)c1)c1ccc(Oc2ccc(Cl)cc2)cc1 (centres undefined) | 45% | 38% | 8% | 21% | 66% | 28% | – | – |
| COC(=O)C(Oc1ccc(C2CCCCC2)cc1)c1ccc(Oc2ccc(Cl)cc2)cc1 (centres undefined) | 47% | 37% | 20% | 21% | 66% | 51% | – | – |
| O=C(O)C(Oc1ccc(F)cc1)c1ccc(Oc2ccc(Cl)cc2)cc1 (centres undefined) | 48% | 20% | 41% | 28% | 58% | 29% | – | – |
| COC(=O)C(Oc1cccc(Cl)c1)c1ccc(Oc2ccc(Cl)cc2)cc1 (centres undefined) | 22% | 13% | -3% | 11% | 50% | 19% | – | – |
| COC(=O)C(Oc1cc(C(C)(C)C)cc(C(C)(C)C)c1)c1ccc(Oc2ccc(Cl)cc2)cc1 (centres undefined) | -7% | 23% | -30% | -12% | 7% | -6% | – | – |
| COC(=O)C(Oc1ccc(Cl)c(Cl)c1)c1ccc(Oc2ccc(Cl)cc2)cc1 (centres undefined) | 60% | 14% | 5% | 26% | 67% | 24% | – | – |
| COC(=O)C(Oc1ccc2ccc(=O)oc2c1)c1ccc(Oc2ccc(Cl)cc2)cc1 (centres undefined) | -23% | 4% | -5% | 7% | -16% | -4% | – | – |
| COC(=O)C(Oc1ccc(Cl)c2cccnc12)c1ccc(Oc2ccc(Cl)cc2)cc1 (centres undefined) | 4% | -3% | 4% | 4% | 5% | 5% | – | – |
| COC(=O)C(Oc1cccc2c1CCC2)c1ccc(Oc2ccc(Cl)cc2)cc1 (centres undefined) | -8% | -39% | 7% | 10% | 17% | 19% | – | – |
| COC(=O)C(Oc1ccc(Cl)c(C)c1)c1ccc(Oc2ccc(Cl)cc2)cc1 (centres undefined) | 39% | 28% | 34% | 34% | 54% | 39% | – | – |
| COC(=O)C(Oc1ccc(NC(C)=O)cc1)c1ccc(Oc2ccc(Cl)cc2)cc1 (centres undefined) | -20% | -9% | -4% | -11% | 13% | -3% | – | – |
| COC(=O)C(Oc1ccc(Cl)cc1)c1ccc(Oc2ccc(C#N)cc2)cc1 (centres undefined) | 60% | 50% | 20% | 19% | 71% | 16% | – | – |
| COC(=O)C(Oc1cccc(C(F)(F)F)c1)c1ccc(Oc2ccc(C#N)cc2)cc1 (centres undefined) | 34% | -37% | 12% | 24% | 50% | 32% | – | – |
| COC(=O)C(Oc1ccc(C(C)(C)C)cc1)c1ccc(Oc2ccc(C#N)cc2)cc1 (centres undefined) | 63% | 69% | 16% | 13% | 59% | 13% | – | – |
| COC(=O)C(Oc1ccc(C(C)(C)C)cc1)c1ccc(Oc2ccc([N+](=O)[O-])cc2)cc1 (centres undefined) | 40% | 34% | -3% | -4% | 51% | 10% | – | – |

| Structure (SMILES) | Activity (Rattus norvegicus [1]) | Activity (Rattus norvegicus [2]) | Activity (Rattus norvegicus [3]) | Activity (Rattus norvegicus [4]) | Activity (Rattus norvegicus [5]) | Activity (Rattus norvegicus [6]) | Activity (Rattus norvegicus [7]) | Activity (Rattus norvegicus [8]) |
| --- | --- | --- | --- | --- | --- | --- | --- | --- |
| COC(=O)C(Oc1ccc(Cl)cc1)c1ccc(Oc2ccccc2)cc1 (centres undefined) | 56% | 62% | 19% | 3% | 58% | 13% | – | – |
| COC(=O)C(Oc1ccccc1)c1ccc(Oc2ccccc2)cc1 (centres undefined) | 49% | 46% | 10% | 19% | 58% | 21% | – | – |
| COC(=O)C(Oc1ccc(Cl)cc1)c1ccc(Oc2ccc(Cl)c3ccccc23)cc1 (centres undefined) | 12% | 33% | 6% | 17% | 38% | 23% | – | – |
| COC(=O)C(Oc1ccc(Cl)cc1)c1ccc(Oc2cccc(C(F)(F)F)c2)cc1 (centres undefined) | 47% | 35% | 8% | 31% | 50% | 32% | – | – |
| COC(=O)C(Oc1ccc(C2CCCCC2)cc1)c1ccc(Oc2cccc(C(F)(F)F)c2)cc1 (centres undefined) | 34% | 40% | 8% | 18% | 59% | 20% | – | – |
| COC(=O)C(Oc1ccc(C(C)(C)C)cc1)c1ccc(Oc2cccc(C(F)(F)F)c2)cc1 (centres undefined) | 70% | 52% | 12% | 35% | 77% | 26% | – | – |
| COC(=O)C(Oc1ccc(Cl)cc1)c1ccc(Oc2ccc(C(C)(C)C)cc2)cc1 (centres undefined) | 30% | 25% | 17% | 11% | 46% | 7% | – | – |
| COC(=O)C(Oc1cccc(C(C)(C)C)c1)c1ccc(Oc2ccc(C(C)(C)C)cc2)cc1 (centres undefined) | 13% | 21% | -5% | 6% | 33% | 4% | – | – |
| COC(=O)C(Oc1ccc(Cl)cc1)c1ccc(Sc2ccccc2)cc1 (centres undefined) | 47% | 41% | 6% | 6% | 30% | 6% | – | – |
| COC(=O)C(Oc1ccc(F)cc1)c1ccc(Sc2ccc(Cl)cc2)cc1 (centres undefined) | 18% | 1% | 21% | 23% | 36% | 22% | – | – |
| COC(=O)C(Oc1ccc(C2CCCCC2)cc1)c1ccc(Sc2ccc(Cl)cc2)cc1 (centres undefined) | 44% | 33% | 14% | 15% | 45% | 19% | – | – |
| COC(=O)C(C)(Oc1ccc(Cl)cc1)c1ccc(Oc2ccc(Cl)cc2)cc1 (centres undefined) | 44% | 39% | 9% | 14% | 63% | 39% | – | – |
| O=C(OCC(O)CO)C(Oc1ccc(Cl)cc1)c1ccc(Oc2ccc(Cl)cc2)cc1 (centres undefined) | 53% | 24% | 13% | 27% | 63% | 39% | – | – |
| CCOC(=O)C(C)(C)Oc1ccc(Cl)cc1 [CLOFIBRATE] | – | – | – | – | 30% | 0% | 58% | 19% |
| O=C(O)C(Oc1cccc(C(F)(F)F)c1)c1ccc(Cl)cc1 (centres undefined) [METAGLIDASEN] | 10% | 14% | 25% | 14% | 49% | 26% | – | – |
